This note sets out measurements from ChEMBL document CHEMBL4330069, “Boosting the efficacy of anti-MRSA β-lactam antibiotics via an easily accessible, non-cytotoxic and orally bioavailable FtsZ inhibitor” (Eur J Med Chem, 2019).

The test system of test [1] is Staphylococcus aureus. The experiment in a line: Bactericidal activity against Staphylococcus aureus ATCC BAA-41 assessed as log reduction in bacterial growth at 2 to 4 times MIC up to 7 hrs by time kill assay. It is filed as functional. In outline: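 Mid-log S. aureus BAA-41 culture (OD595 0.8) diluted to 5×10^5 CFU/mL in CA-MH broth. […] Incubated at 37 °C with shaking at 250 rpm, sampled at 0, 2.5, 5, 7.5, 21 and 24 h, and plated on drug-free CA-MH agar for 24 h at 37 °C to count viable cells; triplicates.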

Test [2] relates to Staphylococcus aureus. The experiment in a line: Synergistic bactericidal activity against Staphylococcus aureus ATCC BAA-41 at 1 to 16 times MIC in presence of methicillin up to 24 hrs by time kill assay. It is filed as functional, organism-based. In short, it runs like this: (§1)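 Colony of strain grown 16 h in CA-MH broth at 37 °C with shaking, diluted 100-fold and grown to mid-log (OD595 0.8), then set at 5×10^5 CFU/mL. […] Sampled at 0, 2.5, 5, 7.5, 21, 24 h, diluted and plated on drug-free CA-MH agar, 24 h at 37 °C; triplicates.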

Test [3] has as its target T1, Cell division protein FtsZ (Staphylococcus aureus) (UniProt P0A031).
T1 sequence (whole entry): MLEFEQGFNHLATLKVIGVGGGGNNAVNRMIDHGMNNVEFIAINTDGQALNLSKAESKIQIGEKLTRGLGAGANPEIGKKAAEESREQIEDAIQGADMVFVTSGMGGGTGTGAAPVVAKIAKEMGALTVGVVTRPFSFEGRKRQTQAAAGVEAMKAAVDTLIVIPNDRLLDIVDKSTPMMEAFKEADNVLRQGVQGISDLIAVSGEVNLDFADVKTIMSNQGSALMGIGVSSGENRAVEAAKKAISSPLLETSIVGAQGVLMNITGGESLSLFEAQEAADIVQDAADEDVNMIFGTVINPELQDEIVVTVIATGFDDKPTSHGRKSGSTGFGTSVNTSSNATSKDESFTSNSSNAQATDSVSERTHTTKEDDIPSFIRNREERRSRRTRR
Kind of test: Inhibition of Staphylococcus aureus N-terminal 6His-tagged FtsZ polymerization expressed in Escherichia coli BL21 (DE3) at 100 uM relative to control. In outline:
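Purified S. aureus FtsZ polymerization with GTP, followed as light scattering (absorbance 600 nm) over time. Compound was tested at 12.5–100 µM against a 1% DMSO vehicle, and inhibition was read at 500 s. Triplicate.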

For test [4], the target named is T1, Cell division protein FtsZ (Staphylococcus aureus). Kind of test: Inhibition of Staphylococcus aureus N-terminal 6His-tagged FtsZ GTPase expressed in Escherichia coli BL21 (DE3) at 100 uM relative to control.
In another test the test system is Escherichia coli. The experiment in a line: Antibacterial activity against Escherichia coli ATCC 25922 by broth microdilution assay. It is filed as functional. In outline: (§2)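 Broth microdilution per CLSI guidelines; compounds dissolved in DMSO; single agents tested; growth inhibition read by eye; run in duplicate (table footnote states at least triplicates).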
On the technique in general: Dilution methods test growth across graded concentrations, often in twofold steps.

A short description of test [5]: Selective index, ratio of IC50 for mouse L929 cells to MIC for Staphylococcus aureus ATCC 29213. In outline: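 Selectivity index calculated as L929 IC50 (μM) divided by S. aureus MIC (μM).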
Test [6] relates to Staphylococcus aureus. The experiment in a line: Antibacterial activity against Staphylococcus aureus ATCC BAA-41 at […] after 24 hrs by time kill assay. The format is functional, organism-based. In outline: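 Time-kill assay. S. aureus BAA-41 was grown in CA-MH broth to mid-log phase (OD595 0.8), then diluted to 5×10^5 CFU/mL. […] Samples were taken at 0–24 h and plated on drug-free CA-MH agar for 24 h. Triplicates.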

In test [7] the target is T1, Cell division protein FtsZ (Staphylococcus aureus). Kind of test: Inhibition of Staphylococcus aureus N-terminal 6His-tagged FtsZ GTPase expressed in Escherichia coli BL21 (DE3) at 30 uM relative to control.
Test [8] shares this target. The experiment in a line: Inhibition of Staphylococcus aureus N-terminal 6His-tagged FtsZ GTPase expressed in Escherichia coli BL21 (DE3) at 50 uM relative to control.
In test [9] the test system is Staphylococcus aureus. The experiment in a line: Synergistic antibacterial activity against Staphylococcus aureus ATCC BAA-41 at 1 to 16 times MIC in presence of methicillin after 21 hrs by time kill assay. The format is functional, organism-based. In outline: as §1
The test system of test [10] is Staphylococcus aureus. Kind of test: Antibacterial activity against Staphylococcus aureus ATCC 29213 by broth microdilution assay. It is filed as functional. In short, it runs like this: as §2
Another test has as its system L929. Kind of test: Cytotoxicity against mouse L929 cells by MTS assay. It is filed as cell-based. In short, it runs like this: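 MTS assay on L929 mouse fibroblasts; IC50 reported as the average of three independent measurements.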
(In general: Formazan colour is commonly taken as a measure of viable cells.)

Test [11] concerns Staphylococcus aureus. The experiment in a line: Antibacterial activity against multidrug-resistant Staphylococcus aureus ATCC 43300 infected in BALB/C mouse assessed as mouse survival at 50 mg/kg, ip bid measured after 5 days relative to control. It is filed as functional.

Converted amounts (≈) assume the structure as drawn. The source made the active and inactive calls. The rule behind the calls is not given here.

The inhibition is the drop in the measured response relative to a control, in per cent. The term MIC denotes the lowest concentration found to suppress growth. Read a low MIC as a more susceptible organism. As usually defined, the IC50 is the concentration that gives 50% inhibition. Consider `NC(=O)c1c(F)ccc(OCc2nc3cc(Cl)cnc3s2)c1F`, for which the log(activity) with Staphylococcus aureus [1] was above 4. Besides, the outcome in the test with Staphylococcus aureus [2], with Staphylococcus aureus [6] and in the test with Staphylococcus aureus [9] was Active. The inhibition entry in test [3] was “Active”. For the same compound, the inhibition is -15% in [4], -47% in [7] and -29% in test [8]. The MIC with Escherichia coli was above 64 µg/mL; against Staphylococcus aureus [10] it was 1.6 µM (≈ 0.569 µg/mL). The “Selectivity Index” value in [5] is given as above 63. Besides, the IC50 in the test with L929 is above 100 µM.
Regarding `CCCCCCCCCNc1ccc(F)c(C(N)=O)c1F.Cl`, in the test with Staphylococcus aureus [11], the Activity is 33%.
